HIV Env fusion: inhibitors of HIV-1 Env-driven cell-cell fusion, primary screen, HeLa-JRFL effector, CEM21 target cells, luciferase; inhibition, % at 12.3 µM; actives 1.1% (n = 360,000); AID 651610, 2012;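 active = mean replicate inhibition score of at least 50 and every replicate individually at or above 50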;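 note: 0% = plate neutral controls and 100% = maraviroc near 300 nM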
V-ATPase pHluor: regulators of yeast V-ATPase proton pumping, primary screen, pHLuorin cytosolic pH fluorescence. response, % at 10 µM. actives 0.37% (n = 350,000). S. cerevisiae; in the data active = response mostly above about 7.3%, no sharp cut-off; inactive = mostly below about 5.4%; note: actives read high
NR2E3 ag-1: inhibitors of NR2E3-RetCOR corepressor binding, primary screen, NR2E3 agonist project, biochemical, TR-FRET, GST-NR2E3, biotin-RetCOR. Photoreceptor-specific nuclear receptor (Homo sapiens), Q9Y5X4. 1536-well. inhibition of corepressor binding, % at 4.78 µM. actives 0.12% (n = 320,000);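 active = percent inhibition above the cutoff of mean plus 3 SD of all tested compounds, set per screening campaign, cut at about 20% in these data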;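 note: 0% = DMSO wells and 100% = biotin wells as full block of FRET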
Target sequence (Q9Y5X4 whole entry, looked up): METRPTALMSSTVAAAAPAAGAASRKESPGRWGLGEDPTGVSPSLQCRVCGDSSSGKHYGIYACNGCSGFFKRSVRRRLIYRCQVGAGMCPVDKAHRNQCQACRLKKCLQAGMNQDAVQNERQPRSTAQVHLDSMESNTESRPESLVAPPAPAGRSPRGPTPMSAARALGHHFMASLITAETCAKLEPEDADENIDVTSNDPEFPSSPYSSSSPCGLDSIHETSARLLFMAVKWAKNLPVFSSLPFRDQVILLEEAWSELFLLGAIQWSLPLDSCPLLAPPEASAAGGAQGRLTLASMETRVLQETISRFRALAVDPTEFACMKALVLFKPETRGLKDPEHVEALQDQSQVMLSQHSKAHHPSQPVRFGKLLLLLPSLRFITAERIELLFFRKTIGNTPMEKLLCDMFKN
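Material – GST-tagged NR2E3 plus biotinylated RetCOR corepressor · Quantity – NR2E3 fusion 1.35 nM · Times – 5 h incubation at 4 °C · Medium – pH 7.5 Tris-based buffer · Technique – TR-FRET, Eu(K)-anti-GST donor, streptavidin-D2 acceptor, ex 340, em 617/671 nm · Benchmarks – high control biotin, low control 0.6% DMSO · Format – 1536-well plates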
GalR3 antag: GalR3 antagonists in HEK293 cells, primary screen, cell-based, fluorescence readout | Galanin receptor type 3 (Homo sapiens), O60755 | HEK293 GalR3-CNG cAMP membrane potential fluorescence; galR3 body fused to GalR1 C-terminus | inhibition, % at 3 µM | actives 0.44% (n = 360,000) | AID 651719, 2012;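 active = inhibition above the screen-wide average plus 3 SD, cut at about 13% in these data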;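 note: forskolin and galanin both at EC90 stimulate the cells; cAMP rise reported by CNG channel membrane potential dye signal; 0% = forskolin plus galanin with DMSO and 100% = forskolin alone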
Target sequence (O60755 1-299 limits assumed): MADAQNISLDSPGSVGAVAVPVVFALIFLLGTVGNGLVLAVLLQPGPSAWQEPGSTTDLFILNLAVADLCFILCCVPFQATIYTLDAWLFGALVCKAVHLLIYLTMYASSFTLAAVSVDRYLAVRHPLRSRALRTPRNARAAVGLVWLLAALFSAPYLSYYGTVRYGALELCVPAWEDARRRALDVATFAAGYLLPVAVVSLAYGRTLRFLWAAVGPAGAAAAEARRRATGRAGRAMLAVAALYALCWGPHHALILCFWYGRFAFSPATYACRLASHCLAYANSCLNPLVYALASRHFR
NR2E3 ag-2: NR2E3 agonists in two-hybrid cells, primary screen, cell-based, luminescence, CHO-S, Gal4-NCOR/VP16-NR2E3; Photoreceptor-specific nuclear receptor (Homo sapiens), Q9Y5X4; luciferase; inhibition of corepressor binding, % at 3.98 µM; actives 0.35% (n = 360,000);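 active = inhibition above the mean of all tested compounds plus 3 SD, cut at about 70% in these data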;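 note: 0% = DMSO with NR2E3 transfected cells and 100% = cells lacking NR2E3 construct; higher means lower luciferase signal from less NR2E3 corepressor binding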
GAA850 FXN act: FXN promoter activators, primary screen, cell-based, luciferase luminescence, HEK293 lucGAA850; HEK293 lucGAA850 FXN promoter luciferase reporter, 24 h; percent of 10 µM SAHA response; activation, % at 6 µM; actives 0.56% (n = 360,000); AID 540364, 2011;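 active = activation above the average of all compounds screened plus 3 SD, cutoff fixed separately per campaign, cut at about 7.5% in these data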;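 note: 0% = DMSO wells and 100% = 10 µM SAHA wells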
GAA30 counter: GAA30 FXN promoter activators, confirmation, counter-screen for GAA850 frataxin promoter activator project, cell-based, luminescence, HEK293, lucGAA30, triplicate. HEK293 lucGAA30 FXN promoter luciferase, 24 h; DMSO = 0%, 5 µM ipriflavone = 100%. shares compounds with GAA850 FXN act. AID 588350, 2011. actives 66% (n = 1,900). activation, % at 6 µM;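 active = mean activation above the mean of solvent-only control wells plus 3 SD, cut at about 22% in these data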;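 note: counterscreen of GAA850 promoter hits where activity marks nonselective or luminescence artifacts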
GAA850 confirm: FXN GAA850 promoter activators in reporter cells, confirmation, cell-based, luminescence, HEK293 lucGAA850, triplicate; shares compounds with GAA850 FXN act; HEK293 lucGAA850 FXN promoter luciferase reporter, 24 h; 100% = activation by SAHA; activation, % at 6 µM; actives 86% (n = 1,900); AID 588351, 2011;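 active = mean activation above a set limit taken from the primary screen, cut at about 8% in these data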;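 note: 0% = DMSO wells and 100% = 10 µM SAHA wells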
Starred values were filed as active, the others as inactive; [ ] = another dose, or the depositor's remark. This is a sample that favours compounds with a hit; in the whole collection about 2.2% have one here.

Screening COc1ccc(CN(C)C[C@H]2Oc3ccc(NS(=O)(=O)c4c(C)noc4C)cc3C(=O)N([C@H](C)CO)C[C@@H]2C)cc1 returned HIV Env fusion 2[16.7 µM].
`O=C(COc1ccc(Cl)cc1[N+](=O)[O-])NC1CCCCC1` gave HIV Env fusion -58, V-ATPase pHluor 0, NR2E3 ag-1 4, GalR3 antag -5, NR2E3 ag-2 -95, GAA850 FXN act 8.1*, GAA30 counter 85* and GAA850 confirm 29*.
CCc1ccc2oc(-c3cc(N)ccc3O)nc2c1 was read as V-ATPase pHluor -1, NR2E3 ag-1 2, GalR3 antag -1, NR2E3 ag-2 -132 and GAA850 FXN act 4.
`CCCCCc1c(C)nc(Nc2ccc(F)cc2)[nH]c1=O` gave V-ATPase pHluor 2, NR2E3 ag-1 2, GalR3 antag -4, NR2E3 ag-2 8 and GAA850 FXN act -1.
For O=C(/C=C/c1ccccc1[N+](=O)[O-])c1ccccc1Br the results were HIV Env fusion 3, V-ATPase pHluor 2, NR2E3 ag-1 -2, GalR3 antag 2, NR2E3 ag-2 2, GAA850 FXN act 9.0*, GAA30 counter 75* and GAA850 confirm 43*.
For COc1ccc(Cl)cc1CC1(C)C(=O)Nc2ccc(-c3ccccc3OC)cc21 (stereo not given) the results were HIV Env fusion 92*, GalR3 antag -4, NR2E3 ag-2 -20, GAA850 FXN act 12*, GAA30 counter 33* and GAA850 confirm 12*.
`Cc1ccc(S(=O)(=O)NCCC(=O)N2CCN(c3cccc(Cl)c3)CC2)cc1C` gave HIV Env fusion 43, V-ATPase pHluor 0, NR2E3 ag-1 4, GalR3 antag -2, NR2E3 ag-2 36, GAA850 FXN act 11*, GAA30 counter -5 and GAA850 confirm 1.
`CO[C@H]1CN(C)C(=O)c2cc(NC(=O)c3cc(C)on3)ccc2OC[C@H](C)NC[C@H]1C` gave HIV Env fusion -11[16.7 µM].
Screening CCCC(=O)Nc1ccc2c(c1)C(=O)N(C)[C@H]1CC[C@@H](CC(=O)NCCc3ccncc3)O[C@H]1CO2 returned HIV Env fusion -2[16.7 µM].
CCC(=O)Nc1ccc(C(=O)Cn2ncc(Cl)c(Cl)c2=O)cc1 was read as HIV Env fusion -43, V-ATPase pHluor 11*, NR2E3 ag-1 3, GalR3 antag 1, NR2E3 ag-2 -2, GAA850 FXN act 8.7*, GAA30 counter 22* and GAA850 confirm 11*.
Cc1noc(C)c1NC(=O)Nc1ccc2c(c1)C(=O)N([C@H](C)CO)C[C@H](C)[C@@H](CN(C)Cc1ccccc1)OCCCC[C@@H](C)O2 was read as HIV Env fusion -4[16.7 µM].
CCOc1ccc2nc(C)cc(Nc3cccc([N+](=O)[O-])c3)c2c1 was read as HIV Env fusion 10, V-ATPase pHluor -2, NR2E3 ag-1 4, GalR3 antag 0, NR2E3 ag-2 -26, GAA850 FXN act 7.7*, GAA30 counter 26* and GAA850 confirm 20*.
`COc1ccccc1CNC(=O)C[C@H]1C[C@H]2c3cc(NC(=O)Nc4ccc(C(F)(F)F)cc4)ccc3O[C@H]2[C@@H](CO)O1` gave HIV Env fusion -17[16.7 µM].
For CN1C(=O)c2cc(NC(=O)C3CCCC3)ccc2OC[C@H]2O[C@H](CC(=O)NCC3CC3)CC[C@@H]21 the results were HIV Env fusion -11[16.7 µM].
NC(Cc1ccc(Cl)cc1)c1csc(NC(=O)Nc2ccccc2)n1 (stereo not given) was read as HIV Env fusion 61*, GalR3 antag 0, NR2E3 ag-2 12, GAA850 FXN act 7.6*, GAA30 counter 14 and GAA850 confirm 11*.
For O=C(c1cc(COc2ccc3ncccc3c2)on1)N1CCC(O)CC1 the results were HIV Env fusion 16, V-ATPase pHluor 0, NR2E3 ag-1 1, GalR3 antag -3, NR2E3 ag-2 -26 and GAA850 FXN act 2.
Screening C=CCOc1ccc2nc(NC(=O)OC)[nH]c2c1 returned HIV Env fusion -72, V-ATPase pHluor -5, NR2E3 ag-1 -2, GalR3 antag 3, NR2E3 ag-2 -34, GAA850 FXN act 7.7*, GAA30 counter -12 and GAA850 confirm 41*.
For CO[C@H]1CN(C)C(=O)c2cc(NC(=O)c3ccc(F)cc3)ccc2OC[C@@H](C)N(C(=O)CN(C)C)C[C@H]1C the results were HIV Env fusion -5[16.7 µM].
Screening O=S(=O)(NCc1ccccc1)c1ccc(-c2cnc(C3CC3)o2)cc1 returned HIV Env fusion -12, V-ATPase pHluor -3, NR2E3 ag-1 -2, GalR3 antag -3, NR2E3 ag-2 18 and GAA850 FXN act -4.
Screening Cn1c(=O)c2c(nc(SCCN3CCOCC3)n2Cc2ccc(F)cc2)n(C)c1=O returned V-ATPase pHluor 1, NR2E3 ag-1 0, GalR3 antag 2, NR2E3 ag-2 -111, GAA850 FXN act 9.0*, GAA30 counter 99* and GAA850 confirm 36*.
Screening O=C(CN1CCCCC1)NC(=O)NC1CCCC1 returned HIV Env fusion 5, V-ATPase pHluor 0, NR2E3 ag-1 1, GalR3 antag -3, NR2E3 ag-2 -5 and GAA850 FXN act 3.
Screening CC(C)(C)OC(=O)N1CCC(NC(=O)c2nc[nH]c2C(=O)NC2CCN(C(=O)OC(C)(C)C)CC2)CC1 returned HIV Env fusion -36, V-ATPase pHluor 0, NR2E3 ag-1 3, GalR3 antag -1, NR2E3 ag-2 -10 and GAA850 FXN act -4.
For C=CCOC(=O)C1=C(C)NC(C)=C(C(=O)OCC=C)C1c1cn(-c2ccccc2)nc1-c1ccco1 the results were HIV Env fusion 36, V-ATPase pHluor 1, NR2E3 ag-1 -1, GalR3 antag -5, NR2E3 ag-2 -24, GAA850 FXN act 13*, GAA30 counter 11 and GAA850 confirm 5.
CCCNC(=O)N1C[C@H](C)[C@@H](OC)CN(C)C(=O)c2cc(NC(=O)CCC)ccc2OC[C@@H]1C was read as HIV Env fusion 4[16.7 µM].
